# Source: PubChem (several laboratories)
# Most compounds without a hit are left out; they make up all but 3.2% or so of the library.
# SMARCA2 act = SMARCA2 function activation, primary screen; MG213 cells, MMTV-luciferase reporter, dexamethasone, overnight; activation, % at 9.1 µM; hit rate 1% among 370,000; in the data active means activation above about 7.8%;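 further: 0% = vehicle wells and 100% = reference activator wells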
# DAX1 inh-1 = NR0B1 (DAX1) inhibition | P51843 | HEK293 Gal4-DAX1 luciferase reporter, luminescence | inhibition, % at 6.75 µM | hit rate 0.99% among 340,000 | AID 504766;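 active means inhibition above the mean over all tested compounds plus 3 SD, cut at about 4.2% in these data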;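 further: 0% = DAX1-transfected cells with DMSO and 100% = empty-vector control cells with DMSO; inhibition shows as a rise in luminescence from relieved DAX1 repression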
# Target sequence (P51843 207-470 limits assumed): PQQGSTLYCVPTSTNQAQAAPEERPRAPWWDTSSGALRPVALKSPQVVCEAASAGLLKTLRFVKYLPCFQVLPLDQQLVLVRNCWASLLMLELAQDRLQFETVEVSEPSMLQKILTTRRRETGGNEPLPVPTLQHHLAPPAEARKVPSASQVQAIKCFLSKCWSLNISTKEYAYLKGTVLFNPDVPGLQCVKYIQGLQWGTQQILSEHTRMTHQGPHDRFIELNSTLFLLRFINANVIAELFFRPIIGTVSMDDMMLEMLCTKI
# JMJD2C inh = inhibitors of human GASC-1 (JMJD2C) demethylase; Q9H3R0; hit rate 0.069% among 330,000; inhibition, % at 2.35 µM; GST-JMJD2C(1-420) H3K9me3 demethylation, DELFIA europium;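 active means more than half of a compound's replicate wells show inhibition beyond 50%, single wells judged on their own value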;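 further: signal counts dimethyl H3K9 product captured on neutravidin plate; 0% = median of DMSO wells and 100% = 0.3 times that DMSO median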
# NR2E3 ag-1 = activates human NR2E3 receptor. Q9Y5X4. CHO-S Gal4-NCOR/VP16-NR2E3 two-hybrid, luciferase. inhibition of corepressor binding, % at 3.98 µM. hit rate 0.35% among 360,000;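 active means inhibition above the mean of all tested compounds plus 3 SD, cut at about 70% in these data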;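 further: 0% = DMSO with NR2E3 transfected cells and 100% = cells lacking NR2E3 construct; higher means lower luciferase signal from less NR2E3 corepressor binding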
# Target sequence (Q9Y5X4 whole entry, looked up, the tested form may be a part): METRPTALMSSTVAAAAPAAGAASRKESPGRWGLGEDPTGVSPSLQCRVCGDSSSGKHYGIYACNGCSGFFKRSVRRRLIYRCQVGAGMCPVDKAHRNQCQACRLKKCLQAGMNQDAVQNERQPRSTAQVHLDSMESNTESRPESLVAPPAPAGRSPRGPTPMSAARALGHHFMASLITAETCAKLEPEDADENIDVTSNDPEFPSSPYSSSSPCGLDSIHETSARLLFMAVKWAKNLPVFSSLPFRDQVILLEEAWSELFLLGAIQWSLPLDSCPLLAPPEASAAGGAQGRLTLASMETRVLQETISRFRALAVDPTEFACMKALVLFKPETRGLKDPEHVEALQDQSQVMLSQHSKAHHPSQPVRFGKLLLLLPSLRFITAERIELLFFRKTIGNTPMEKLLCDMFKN
# DAX1 inh-2 = DAX1 (NR0B1) inhibition, primary screen. inhibition, % at 6.8 µM. AID 652010. hit rate 1.1% among 370,000. HEK293T StAR-luciferase reporter, SF-1/DAX-1 repression relief;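 active means inhibition above the mean over all tested compounds plus 3 SD, cut at about 3.6% in these data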;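 further: 0% = DAX-1 cells with DMSO and 100% = cells lacking DAX-1 with DMSO; higher inhibition means more luminescence from relief of DAX-1 repression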
# NR2E3 ag-2 = NR2E3 (human) agonism; Q9Y5X4; GST-NR2E3/biotin-RetCOR TR-FRET, 1536-well; hit rate 0.12% among 320,000; inhibition of corepressor binding, % at 4.78 µM;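 active means percent inhibition above the cutoff of mean plus 3 SD of all tested compounds, set per screening campaign, cut at about 20% in these data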;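 further: 0% = DMSO wells and 100% = biotin wells as full block of FRET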
#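 System: GST-tagged NR2E3 plus biotinylated RetCOR corepressor; Buffer or medium: pH 7.5 Tris-based buffer; Probe or stimulus: RetCOR corepressor, biotinylated, 7 nM; Doses: compound at 4.8 µM, single dose; Schedule: 5 h incubation at 4 °C; Technique: time-resolved FRET; Evaluation: percent inhibition of TR-FRET ratio; Replication: one well per compound, singlicate testing.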
# NR2E3 ag confirm = confirmation of human NR2E3 agonists; shares compounds with NR2E3 ag-1; CHO-S mammalian two-hybrid NR2E3-NCOR, luciferase luminescence; inhibition, % at 3.98 µM; hit rate 51% among 2,300; AID 624378;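 active means average inhibition above a cutoff equal to the mean inhibition of all tested compounds plus one SD, cut at about 70% in these data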;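 further: 0% = DMSO in NR2E3 cells and 100% = DMSO in cells lacking NR2E3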
# VP16 counter = counter-screen for NR2E3 agonists: GAL4-VP16 reporter inhibitors. inhibition, % at 3.98 µM. hit rate 29% among 2,300. AID 624379. CHO-S GAL4-VP16 luciferase reporter, luminescence. shares compounds with NR2E3 ag-1;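 active means mean inhibition above a cutoff equal to the average over all tested compounds plus one standard deviation, cut at about 70% in these data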;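 further: luciferase from a UAS reporter driven by GAL4-VP16 transactivation; 0% = DMSO with VP16-transfected cells and 100% = DMSO with cells lacking VP16; higher means less reporter light so more repression of VP16 activity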
# * = called active by the depositor; nt = no result shown.
SMILES,SMARCA2 act,DAX1 inh-1,JMJD2C inh,NR2E3 ag-1,DAX1 inh-2,NR2E3 ag-2,NR2E3 ag confirm,VP16 counter
CCN(CC)c1ccc(C(=O)NNC(=O)CCl)cc1,7,0,28,-10,-2,-3,nt,nt
CCc1nnc(NC(=O)c2ccc(S(=O)(=O)N(CC(C)C)CC(C)C)cc2)o1,-3,1,nt,103*,-1,-1,99*,39
CC1Sc2ccc(S(=O)(=O)N3CCC(C(=O)Nc4cccc(Cl)c4)CC3)cc2NC1=O (stereo not given),-4,-1,-10,49,-1,-2,65,54
Cc1cc(C)nc(NC(=O)NC(=O)c2ccccc2)n1,-1,0,5,-22,-2,0,nt,nt
CSC1SCC2C(=O)N(C)C(C(C)C)C(=O)OCC(NC(=O)c3cnc4ccccc4n3)C(=O)NC(C)C(=O)N(C)C1C(=O)N(C)C(C(C)C)C(=O)OCC(NC(=O)c1cnc3ccccc3n1)C(=O)NC(C)C(=O)N2C (stereo not given),-10,-7,nt,103*,-7,nt,98*,95*
Cc1ccc(C(=O)N/N=C/c2ccc([N+](=O)[O-])s2)cc1,-10,-5,0,69,-2,-4,-3,68
O=S(=O)(c1cccc(Br)c1)N1CCN(c2ccnc3cc(Cl)ccc23)CC1,-1,-1,3,64,-3,-1,65,60
Cc1ccc(NC(=O)C[n+]2cc(-c3ccccc3)n3c2CCC3)cc1,-1,nt,-18,10,0,-3,nt,nt
C/C(CC(C)(C)C1CCCCC1)=N\NC(N)=S,-5,-3,-5,81*,-2,2,39,24
CCOC(=O)N1CCC(NC(=O)CSCc2nc(-c3ccc(OCC)cc3)oc2C)CC1,1,-1,-37,60,-1,-3,43,33
O=C(COC(=O)[C@@H]1CCCN1S(=O)(=O)c1ccccc1F)NCc1ccc2c(c1)OCO2,0,1,nt,12,1,1,nt,nt
COC(=O)c1c(-c2ccc(C)cc2)csc1NC(=O)Cc1ccc(OC)c(OC)c1,-2,-1,-4,57,-3,nt,22,32
Cc1[nH]nc(S(=O)CC(=O)O)c1[N+](=O)[O-] (stereo not given),0,0,-3,59,-1,4,1,-7
Cc1c(CN(C)C(=O)c2sc3cc(Cl)ccc3c2Cl)cnn1C,-3,-1,17,48,-2,0,72*,66
COc1ccc(-c2coc3c(C(=O)NCC4CCOCC4)cccc23)c(C)c1,-4,nt,nt,71*,-3,nt,60,51
CCOc1ccc(S(=O)(=O)Nc2cccc(N(C)S(C)(=O)=O)c2)cc1,-2,-1,-13,49,-2,0,48,54
Cc1cccc(OCC(=O)Nc2ccc3c(c2)OCCO3)c1,-3,-1,-7,5,2,-4,nt,nt
CC1(C(=O)NS(=O)(=O)c2ccc3ccccc3c2)CCN1C(=O)Cc1ccc(-c2ccccc2)cc1 (stereo not given),1,nt,nt,48,1,nt,11,6
Cn1cc(/C=N/NC(=O)c2ccccc2O)c2ccccc21,1,0,-7,-47,0,-2,nt,nt
COc1ccccc1CNc1nc(NCc2ccccc2OC)c2sccc2n1,-7,nt,nt,75*,-4,nt,75*,57
Cc1ccc(-c2csc3nc(-c4ccncc4)[nH]c(=O)c23)cc1,-3,1,5,12,-1,1,nt,nt
c1ccc(Nc2nc(NCC3CCCO3)c3ccccc3n2)cc1 (stereo not given),-1,0,-2,6,-3,0,nt,nt
Cn1c(=O)c(C(=O)c2ccccc2)nc2ccccc21,0,-1,-10,-14,0,1,nt,nt
CCOC(=O)c1cc2nc(-c3ccccc3)cc(C)n2n1,2,0,3,0,0,3,nt,nt
CCC1(O)C(=O)OCc2c1cc1n(c2=O)Cc2cc3cc(O)ccc3nc2-1 (stereo not given),-7,-6,nt,63,-7,nt,90*,27
SMILES,SMARCA2 act,DAX1 inh-1,JMJD2C inh,NR2E3 ag-1,DAX1 inh-2,NR2E3 ag-2,NR2E3 ag confirm,VP16 counter
CN=c1scc(-c2cccs2)n1/N=C/c1ccccc1O,-11,-5,-6,95*,-4,-2,90*,82*
COc1ccc(-c2ocnc2C(=O)NCc2nn(-c3ccccc3)nc2C)cc1,-7,-4,4,56,-1,2,87*,72*
CCOC(=O)c1c(C)[nH]c(N=Nc2ccccc2)c1C,5,3,28,-104,0,-1,nt,nt
COc1ccc(-n2ncc3c(NCc4cccnc4)ncnc32)cc1,3,2,-14,-81,2,0,nt,nt
O=C(c1cccc(S(=O)(=O)N2CCN(c3ccc(F)cc3)CC2)c1)N1CCCC(C(F)(F)F)C1 (stereo not given),-8,-2,-1,89*,-5,-4,97*,82*
O=C(COc1cccc2ccccc12)Nc1ccc(Cl)cc1C(=O)O,2,1,3,78*,0,1,95*,55
O=C(/C=C/c1ccccc1Cl)NCCc1ccccc1,nt,2,15,-70,nt,0,nt,nt
O=C(NCC1CCCO1)C1CC(c2ccc(Cl)c(Cl)c2)=NO1 (stereo not given),0,0,-7,48,0,-1,25,19
Cc1ccc(OCCOC(=O)c2cc(S(=O)(=O)N3CCCCC3)ccc2N2CCOCC2)cc1,-5,-3,30,49,-3,3,72*,52
Cc1cc(C(=O)CSc2nc3ccccc3[nH]2)c(C)n1CC1CCCO1 (stereo not given),-9,-5,-10,84*,-5,-2,87*,51
CN(C)CCCNS(=O)(=O)c1ccc(NC2CCCCCC2)c([N+](=O)[O-])c1,-6,-2,-3,49,-1,1,55,64
CCOc1ccc(NS(=O)(=O)c2ccc(C(=O)N3CCCCC3)cc2)cc1,-4,-1,0,58,-3,0,40,54
Cc1ccc(-n2c(C)cc(C(=O)COc3cccnc3[N+](=O)[O-])c2C)cc1,-8,-4,-4,68,-1,-2,29,50
COC(=O)[C@]12C[C@H](CC(=O)N3CCN(C(=O)c4ccco4)CC3)C(=O)N(Cc3ccccc3)C1=C[C@H](C(C)C)O[C@@H]2C1CC1,-2,nt,nt,nt,1,nt,nt,nt
NC(=O)c1nn(-c2ccccc2)nc1NC(=O)CSc1nnnn1-c1ccc(Cl)cc1,-2,-2,-23,92*,-1,-3,97*,26
C(/C=C\c1ccco1)=NN1CCN(Cc2cccc3ccccc23)CC1,-4,nt,nt,nt,0,nt,nt,nt
COC(=O)[C@H](CC(C)C)N(Cc1cn(CC2CCCCC2)nn1)S(=O)(=O)c1ccc(F)cc1Br,2,nt,nt,nt,-1,nt,nt,nt
